{"data": "Measured values collected from several papers", "SLC22A11": "Solute carrier family 22 member 11 (SLC22A11, Homo sapiens, UniProt Q9NSA0)", "RIOK1": "Serine/threonine-protein kinase RIO1 (RIOK1, Homo sapiens, UniProt Q9BRS2)", "OPRD1": "Delta-type opioid receptor (OPRD1, Homo sapiens, UniProt P41143)", "note": "Protocols differ between the studies behind these lines."}
{"target": "SLC22A11", "assay": "transporter uptake, inhibitor", "setting": "25 µM", "quantity": "inhibition", "value": "76.5%", "Structure (SMILES)": "CC(=O)Oc1ccccc1C(=O)Nc1ncc([N+](=O)[O-])s1"}
{"target": "Diamine oxidase [copper-containing] (AOC1, Homo sapiens, UniProt P19801)", "assay": "enzyme activity, inhibitor", "setting": "1 µM", "quantity": "inhibition", "value": "2.46%", "Structure (SMILES)": "NC/C(=C\\F)COc1cccc(Cn2c(=S)[nH]c(=O)c3[nH]cnc32)c1"}
{"target": "Serine/threonine-protein kinase Nek8 (NEK8, Homo sapiens, UniProt Q86SG6)", "assay": "enzyme activity, inhibitor", "setting": "0.1 µM", "quantity": "inhibition", "value": "4.95%", "Structure (SMILES)": "Cc1cc(O)c(-c2ccc([C@@H](C)CN(C)C)cc2)c2c1[nH]c(=O)c1sccc12"}
{"target": "SLC22A11", "assay": "transporter uptake, inhibitor", "setting": "25 µM", "quantity": "inhibition", "value": "82.7%", "Structure (SMILES)": "CCCCC1C(=O)N(c2ccccc2)N(c2ccccc2)C1=O"}
{"target": "STE20-like serine/threonine-protein kinase (SLK, Homo sapiens, UniProt Q9H2G2)", "assay": "binding, competition with immobilised ligand", "setting": "1 µM", "quantity": "remaining binding", "value": "55%", "Structure (SMILES)": "Cc1cc(S(=O)(=O)N[C@H]2CC[C@H](CN3CCN(c4ccc(C5CCC(=O)NC5=O)cc4F)CC3)CC2)ccc1Nc1ncc(C(F)(F)F)c(N2CCC[C@](C)(O)C2)n1 (stereo partly drawn)"}
{"target": "RIOK1", "assay": "binding, competition with immobilised ligand", "setting": "0.5 µM", "quantity": "remaining binding", "value": "100%", "Structure (SMILES)": "CCCCC(=O)Nc1ccc(-c2ccc3ncn(CCC)c(=O)c3c2)cn1"}
{"target": "Tyrosine-protein kinase ITK/TSK (ITK, Homo sapiens, UniProt Q08881)", "assay": "cell-free assay", "setting": "0.1 µM", "quantity": "remaining signal", "value": "90%", "Structure (SMILES)": "C1=C/COCc2cc(ccc2OCCN2CCCC2)Nc2nccc(n2)-c2cccc(c2)COC/1"}
{"target": "Serine/threonine-protein kinase SIK2 (SIK2, Homo sapiens, UniProt Q9H0K1)", "assay": "enzyme activity, inhibitor", "setting": "0.2 µM", "quantity": "inhibition", "value": "97.4%", "Structure (SMILES)": "C#Cc1cc(-c2cc(Nc3nc(N[C@@H](C)c4ccc(F)cn4)ncc3Cl)n[nH]2)ccc1C=O"}
{"target": "RIOK1", "assay": "binding, competition with immobilised ligand", "setting": "1 µM", "quantity": "remaining binding", "value": "99%", "Structure (SMILES)": "CNS(=O)(=O)c1ccc(Nc2ncc(C(F)(F)F)c(N3CCC[C@](C)(O)C3)n2)c(C)c1"}
{"target": "OPRD1", "assay": "cell-free assay", "setting": "10 µM", "quantity": "inhibition", "value": "1%", "Structure (SMILES)": "Cc1cc(F)cc2c(CCC(=O)N[C@@H]3C(=O)NC[C@H]3O)c(-c3ccc(F)cc3)[nH]c12"}
{"target": "SLC22A11", "assay": "transporter uptake, inhibitor", "setting": "25 µM", "quantity": "inhibition", "value": "76.1%", "Structure (SMILES)": "C[C@@H]1CC(=O)NN=C1c1ccc(NN=C(C#N)C#N)cc1"}
{"target": "RIOK1", "assay": "binding, competition with immobilised ligand", "setting": "1 µM", "quantity": "remaining binding", "value": "100%", "Structure (SMILES)": "C[C@]1(O)CCCN(c2nc(Nc3ccc(S(=O)(=O)N[C@H]4CC[C@H](CN5CCN(c6ccc(C7CCC(=O)NC7=O)cc6F)CC5)CC4)cc3F)ncc2C(F)(F)F)C1 (stereo partly drawn)"}
{"target": "SLC22A11", "assay": "transporter uptake, inhibitor", "setting": "25 µM", "quantity": "inhibition", "value": "82%", "Structure (SMILES)": "CC(C)n1c(/C=C/C(O)CC(O)CC(=O)O)c(-c2ccc(F)cc2)c2ccccc21 (stereo not drawn)"}
{"target": "Misshapen-like kinase 1 (MINK1, Homo sapiens, UniProt Q8N4C8)", "assay": "binding", "setting": "1 µM", "quantity": "remaining binding", "value": "103%", "Structure (SMILES)": "COc1ccc2oc(-c3ccc4nc(N)oc4c3)c/c(=N\\c3ccccc3NC(=O)CCN)c2c1"}
{"target": "SLC22A11", "assay": "transporter uptake, inhibitor", "setting": "25 µM", "quantity": "inhibition", "value": "78.3%", "Structure (SMILES)": "O=C(N/N=C/c1ccc([N+](=O)[O-])o1)c1cc([N+](=O)[O-])cc([N+](=O)[O-])c1O"}
{"target": "OPRD1", "assay": "ligand displacement, radioligand", "setting": "10 µM", "quantity": "inhibition", "value": "0.37%", "Structure (SMILES)": "CCN1/C(=C/C(C)=O)Sc2ccc(F)cc21"}
{"target": "CD209 antigen (CD209, Homo sapiens, UniProt Q9NNX6)", "assay": "cell-free assay", "setting": "pH 7.4", "quantity": "kinact", "value": "0.00574 s⁻¹", "Structure (SMILES)": "O=C(ON1C(=O)CCC1=O)c1cc(C(F)(F)F)cc(C(F)(F)F)c1"}
{"target": "SLC22A11", "assay": "transporter uptake, inhibitor", "setting": "25 µM", "quantity": "inhibition", "value": "80.3%", "Structure (SMILES)": "CCCCNc1ccc(C(=O)OCCN(C)C)cc1"}
